Screening results as filed in PubChem BioAssay.
EBV gp42 inh: EBV gp42 inhibition. Q1HVG2. inhibition, % (tested at 21.74 µM). Fluorescence polarization binding assay, mP read-out. 220,000 tested, 0.42% active; in the data active means inhibition above about 50%
RBBP9 inh: blocks human serine hydrolase RBBP9; recombinant RBBP9, FP-Rh probe fluorescence polarization; inhibition, % at 7.94 µM; 220,000 tested, 0.2% active;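 active means inhibition above the campaign mean of all tested compounds plus 3 SD, cut at about 14% in these data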
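Test system: recombinant human RBBP9; Timing: 30 min then 45 min, 25 °C; Detection: fluorescence polarization; Control set: RBBP9 with DMSO as uninhibited control, no-protein wells as full inhibition; Compound dosing: one concentration, 7.94 µM nominal, 0.794% DMSO; Probe or stimulus: FP-Rh activity-based probe, 375 nM before mixing.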
Mcl1 Bid PPI: Mcl-1/Bid interaction inhibition. inhibition, % at 21.7 µM. Q07820. TR-FRET Mcl-1/Bid-Dy647 peptide binding, 1536-well. AID 1021. 220,000 tested, 0.97% active;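 active means compounds that cut the binding signal by more than half at the single screening dose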;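 further: His-tagged Mcl-1 with europium anti-His antibody binding Bid BH3 peptide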
Bim-Mcl-1: human Bim-Mcl-1 interaction inhibition. Q07820. Bead-based flow cytometry, Bim peptide-Mcl-1 binding. inhibition, % at 10 µM. 190,000 tested, 0.1% active; in the data active means inhibition above about 40%
MCL1-BIM inh: disrupts human MCL1 binding to BIM-BH3 peptide; Q07820; GST-MCL1 / FITC-Bim-BH3 fluorescence polarization; inhibition, % at 10.9 µM; 320,000 tested, 0.68% active;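 active means inhibition above the mean inhibition of all tested compounds plus 3 SD, set per campaign, cut at about 40% in these data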;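 further: higher means more loss of mP so more displacement of Bim peptide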
Mcl1 Noxa PPI: Mcl-1/Noxa interaction inhibition; TR-FRET Mcl-1/Noxa peptide binding, 2 h; inhibition, % at 21.7 µM; Q07820; 220,000 tested, 1.5% active;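 active means compounds that cut the protein-peptide binding signal by more than 50% relative to plate controls in a single-dose test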;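 further: His-tagged Mcl-1 with rhodamine Noxa BH3 peptide and terbium anti-His antibody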
Bcl-xL conf: counter-screen for MCL1 inhibitors: confirmation of human Bcl-xL inhibitors. 1,700 tested, 54% active. shares compounds with MCL1-BIM inh. AID 2166. GST-Bcl-xL / FITC-Bim BH3 peptide FP binding. inhibition, % at 10.9 µM;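 active means inhibition above a cutoff equal to the mean inhibition of all tested compounds plus 3 SD, cut at about 30% in these data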
Target sequence (Q07817 whole entry, looked up): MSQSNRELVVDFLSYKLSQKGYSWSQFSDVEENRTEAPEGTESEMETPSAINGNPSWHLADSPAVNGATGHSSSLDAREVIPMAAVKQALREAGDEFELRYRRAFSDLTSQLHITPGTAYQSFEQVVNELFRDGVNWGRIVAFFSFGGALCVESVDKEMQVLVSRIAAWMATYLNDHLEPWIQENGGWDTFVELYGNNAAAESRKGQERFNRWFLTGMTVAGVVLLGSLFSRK
MCL1 inh confirm: confirmation of human MCL1 and BIM-BH3 interaction inhibitors. shares compounds with MCL1-BIM inh. 1,700 tested, 61% active. inhibition, % at 10.9 µM. GST-MCL1 / FITC-Bim-BH3 fluorescence polarization;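 active means inhibition above the average of all tested compounds plus 3 SD, cut at about 40% in these data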
Numbers stand for hits; i = inactive; nt = no result given; + = active, no number. In the library only some 2.2% were active in any assay of this set; here they are far more common.

SMILES	EBV gp42 inh	RBBP9 inh	Mcl1 Bid PPI	Bim-Mcl-1	MCL1-BIM inh	Mcl1 Noxa PPI	Bcl-xL conf	MCL1 inh confirm
CC1(C)CC(=O)C2=C(C1)OC1=C(C(=O)CC(C)(C)C1)C2c1ccc(O)cc1O	116.8	i	i	i	+	i	147.8	194.1
Nc1nn2c(-c3ccccc3)cc(=O)[nH]c2c1N=Nc1ccc(O)cc1	i	i	80	i	64	i	38	74
O=C(Nc1nnc(-c2ccco2)s1)C1CCN(S(=O)(=O)c2ccc(Cl)cc2)CC1	nt	i	nt	i	i	nt	nt	nt
CC(=O)c1cccc(OC(=O)c2ccc3c(=O)n4c(nc3c2)CCC4)c1	nt	nt	nt	nt	i	nt	nt	nt
CCCOc1ccc(CNC(=S)Nc2ccccc2)cc1Cl	nt	nt	nt	nt	42.2	nt	i	i
CN(C)Cc1c(O)ccc2c1O/C(=C\C=C\c1ccccc1)C2=O	i	i	i	nt	76.4	i	84.6	91.3
CCCCN(C(=O)c1cc2ccccc2o1)c1c(N)n(CCC)c(=O)[nH]c1=O	i	i	i	i	i	i	nt	nt
CCC(=O)Nc1cccc(C2=NOC3(C2)C[C@@H](C(N)=O)N(C(=O)COc2ccc(Cl)cc2)C3)c1 (some centres not stated)	i	nt	i	nt	i	i	nt	nt
Cc1n[nH]c(C)c1N1C(=O)c2cccc3c(N4CCCCCC4)ccc(c23)C1=O	193	i	i	i	+	i	184	+
COc1ccc(C2=CC3=C(Br)C(=O)C(C)(OC(=O)c4cccs4)C(=O)C3=CO2)cc1 (configuration not stated)	nt	nt	nt	nt	42	nt	i	51
COc1ccc(NC(=O)CN(C)C(=O)c2cc3c(s2)CCC3)cc1	nt	nt	nt	nt	74.4	nt	i	70.9
O=C(O)CCN1CCN(S(=O)(=O)c2ccc3ccccc3c2)CC1	nt	nt	nt	nt	i	nt	nt	nt
CCCn1c(SCC(=O)Nc2cc(Cl)ccc2OC)nc(O)cc1=O	nt	nt	nt	nt	i	nt	nt	nt
O=C(CCn1ccc2cc(S(=O)(=O)N3CCCC3)ccc21)NCc1cccc(F)c1	nt	nt	nt	nt	i	nt	nt	nt
CC(=O)c1ccc2noc(-c3ccc(F)cc3)c2c1	95.0	i	i	i	98.3	i	82.0	103.4
Cc1nc2sc(C(c3cccs3)N3CCN(c4ccccc4)CC3)c(O)n2n1 (configuration not stated)	nt	i	nt	nt	i	nt	nt	nt
CCOC(=O)CN1C(=O)S/C(=C/C=C/c2ccc(N(C)C)cc2)C1=O	i	i	i	i	i	i	nt	nt
COc1ccc(/C=C(\CC(=O)O)c2nc3ccccc3s2)cc1O	i	i	i	i	i	i	nt	nt
CC(=O)Nc1ccc(N=Cc2nc(-c3ccc(C)cc3)oc2O)cc1	i	i	63.9	i	90.3	65.0	59.9	60.7
